Assay results published in article PMC3920694 (Iranian Journal of Pharmaceutical Research : IJPR, 2013).
Read-outs that look alike come from different tables or passages of the source.

Tests used:
[1] = tested on: HepG2 (Human hepatocyte cancer cell line); experiment: LDH assay cytotoxicity, HepG2; type: cell-based; conditions: HepG2, read-out: IC50 HepG2
[2] = tested on: PC3 (Human prostate adenocarcinoma); experiment: LDH assay cytotoxicity, PC3; type: cell-based
[3] = tested on: HT29 (Human colon carcinoma); experiment: LDH assay cytotoxicity, HT29; type: cell-based; conditions: HT-29, read-out: IC50 HT29
[4] = tested on: Hela (Human cervix carcinoma); experiment: LDH assay cytotoxicity, Hela; type: cell-based; conditions: read-out: IC50 Hela
[5] = tested on: HL60 (Human promylocyteic leukemia); experiment: LDH assay cytotoxicity, HL60; type: cell-based; conditions: HL-60, read-out: IC50 HL60
[6] = tested on: K562 (Human chronic myelogenom leukemia); experiment: LDH assay cytotoxicity, K562; type: cell-based; conditions: K562, read-out: IC50 K562
[7] = tested on: Jurkat (Human Acute T-cell leukemia); experiment: cells; type: cell-based; conditions: read-out: IC50 Jurkat
[8] = tested on: HUVEC (Human umbilical vein endothelial cell); experiment: LDH assay cytotoxicity, HUVEC; type: cell-based; conditions: read-out: IC50 HUVEC
[9] = tested on: MCF7 (Human breast adenocarcinoma); experiment: LDH assay cytotoxicity, MCF7; type: cell-based
[10] = tested on: cancer cell lines (PC3, HT29, Hela, HL60, Jurkat, K562, MCF7, HepG2); experiment: LDH assay cytotoxicity, span over the eight cancer cell lines; type: cell-based; conditions: Homo sapiens, read-out: IC50 on cancer cell lines (range over the eight lines)
In short: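 Cells grown in DMEM with 10% FBS and penicillin/streptomycin at 37°C, 5% CO2. Test compound at 1, 5, 10, 25, 50 and 100 μM for 24 and 48 h. Medium transferred and mixed with LDH reagent plus catalyst (1:45), 30 min in the dark at room temperature. Absorbance read at 490 nm with 630 nm background subtraction. Cell-free medium served as negative control.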

[11] = tested on: PC3 (Human prostate adenocarcinoma); experiment: Trypan blue exclusion, PC3; type: cell-based; conditions: 48 h; Figure 4
In short: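 Cells kept in DMEM with 10% FBS and antibiotics at 37°C, 5% CO2. About 0.75 × 10^5 cells/mL were seeded in 6-well plates and exposed to test compound at several concentrations for 48 h. Cells were then collected, resuspended in 0.4% trypan blue, and unstained cells counted by inverted microscopy. Percent viability was expressed relative to a temozolomide reference control.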

[12] = tested on: leukemia cell lines (HL60, K562 and Jurkat); experiment: Trypan blue exclusion, leukemia cell lines; type: cell-based, Human; conditions: 48 h; compared with structural isomer A; Figures 7-9
[13] = Homo sapiens, read-out: IC50 PC3, LDH assay, incubation 24 and 48 h described

SMILES: N#Cc1ccccc1N=NNc1ccccc1C#N [D, 1,3-bis (2-cyanophenyl) triazene]
- IC50 [1]: 1.49 ± 0.42 µM
- IC50 [2, 13]: 1.04 ± 0.11 µM
- IC50 [3]: 2.03 ± 1.05 µM
- IC50 [4]: 2.39 ± 1.35 µM
- IC50 [5]: 1.34 ± 0.44 µM
- IC50 [6]: 1.04 ± 0.38 µM
- IC50 [7]: 1.44 ± 0.71 µM
- IC50 [8]: 1.14 ± 0.4 µM

SMILES: CCOc1ccccc1N=NNc1ccccc1OCC [C, 1,3-bis(2-ethoxyphenyl)triazene]
- IC50 ([9]; read-out: IC50 MCF7, LDH assay, incubation 24 and 48 h described): 0.59 ± 0.12 µM
- IC50 [1]: 3.33 ± 1.3 µM
- IC50 [2, 13]: 0.59 µM
- IC50 ([2]; read-out: IC50 PC3, LDH assay, incubation 24 and 48 h described): 0.56 ± 0.2 µM
- IC50 [3]: 2.55 ± 1.33 µM
- IC50 [4]: 2.54 ± 1.2 µM
- IC50 [5]: 2.62 ± 0.96 µM
- IC50 [6]: 1.66 ± 0.8 µM
- IC50 [7]: 1.69 ± 1.02 µM
- IC50 [8]: 12.6 ± 2.8 µM
- IC50 [10]: 0.56 to 3.33 µM
- cytotoxic activity on PC3 by trypan blue exclusion [11]: high

SMILES: O=[N+]([O-])c1ccc(N=NNc2cccc(O)c2)cc1 [A, 1-(4-nitrophenyl)-3-(3-hydroxyphenyl)triazene]
- IC50 [1]: 1.12 ± 0.3 µM
- IC50 [2, 13]: 1.24 ± 0.2 µM
- IC50 [3]: 2.82 ± 0.49 µM
- IC50 [4]: 8.87 ± 2.1 µM
- IC50 [5]: 2.3 ± 0.51 µM
- IC50 [6]: 2.1 ± 0.7 µM
- IC50 [7]: 1.2 ± 0.4 µM
- IC50 [8]: 4.4 ± 1.31 µM

SMILES: COc1ccccc1N=NNc1ccccc1OC [F, 1,3-Bis(2-methoxyphenyl)triazene]
- IC50 [1]: 1.45 ± 0.65 µM
- IC50 [2, 13]: 7 ± 2.2 µM
- IC50 [3]: 2.26 ± 1.52 µM
- IC50 [4]: 6.85 ± 2.8 µM
- IC50 [5]: 1.3 ± 0.5 µM
- IC50 [6]: 1.66 ± 0.49 µM
- IC50 [7]: 1.61 ± 0.9 µM
- IC50 [8]: 4.59 ± 1.76 µM

SMILES: O=[N+]([O-])c1ccc(N=NNc2ccccc2O)cc1 [B, 1-(4-nitrophenyl)-3-(2-hydroxyphenyl)triazene]
- IC50 [1]: 1.89 ± 0.78 µM
- IC50 [2, 13]: 3.29 ± 1.3 µM
- IC50 [3]: 3.37 ± 1.65 µM
- IC50 [4]: 4.2 ± 1.4 µM
- IC50 [5]: 1.36 ± 0.34 µM
- IC50 [6]: 1.13 ± 0.67 µM
- IC50 [7]: 1.05 ± 0.98 µM
- IC50 [8]: 3.22 ± 1.1 µM
- effectiveness on leukemia cell lines (HL60, K562 and Jurkat) by trypan blue exclusion [12]: more effective

SMILES: c1ccc(N=NNc2ccccc2)cc1 [G, 1,3-diphenyltriazene]
- IC50 ([9]; Homo sapiens, MCF7, read-out: IC50 MCF7): 1.57 ± 0.34 µM
- IC50 [1]: 3.94 ± 1.45 µM
- IC50 ([2]; Homo sapiens, read-out: IC50 PC3): 4.13 ± 1.8 µM
- IC50 [3]: 9.4 ± 2.3 µM
- IC50 [4]: 4.88 ± 1.5 µM
- IC50 [5]: 3.4 ± 1.96 µM
- IC50 [6]: 6.33 ± 2.41 µM
- IC50 [7]: 5.53 ± 1.44 µM
- IC50 [8]: 7.43 ± 2.1 µM

SMILES: O=[N+]([O-])c1ccc(N=NNCCO)cc1 [E, 1-(4-nitrophenyl)-3-(2-hydroxyethyl)triazene]
- IC50 [1]: 4.2 ± 1.2 µM
- IC50 [2, 13]: 3 ± 1.01 µM
- IC50 [3]: 8.25 ± 2.2 µM
- IC50 [4]: 15.5 ± 3.01 µM
- IC50 [5]: 2.81 ± 0.99 µM
- IC50 [6]: 9.87 ± 2.08 µM
- IC50 [7]: 4.5 ± 1.67 µM
- IC50 [8]: 5.05 ± 1.8 µM
- IC50 [10]: 3 to 15.5 µM

SMILES: Cn1nnc2c(C(N)=O)ncn2c1=O [TMZ, Temozolomide, reference compound]
- IC50 [1]: 2.59 ± 1.3 µM
- IC50 [2, 13]: 1.39 ± 0.69 µM
- IC50 [3]: 17.2 ± 3.2 µM
- IC50 [4]: 8.88 ± 2.2 µM
- IC50 [5]: 3.54 ± 1.56 µM
- IC50 [6]: 3.82 ± 1.6 µM
- IC50 [7]: 2.07 ± 1.34 µM
- IC50 [8]: 4.85 ± 1.78 µM
